Our source for the IC50 and T/C values is ChEMBL document CHEMBL1125604, “Synthesis and antitumor evaluations of symmetrically and unsymmetrically substituted 1,4-bis[(aminoalkyl)amino]anthracene-9,10-diones and 1,4-bis[(aminoalkyl)amino]-5,8-dihydroxyanthracene-9,10-diones” (J Med Chem, 1991).

The T/C is the result in the treated group divided by that in the control group, in per cent.

In brackets after ≈: the same amount, converted by molar mass.

One assay has as its system L1210. The assay is described as follows: The compound was tested for its antitumor activity against L1210 cells. The class given is functional. The conditions noted are these: Mus musculus, read-out: ID50 (the source's name).
Assay [1] has as its system Mus musculus. The assay is described as follows: At 25 mg/kg dose CDF1 mice were injected ip on (1,5,9) days after tumor transplantation to evaluate mean survival time. The format is functional. The note with it: route intraperitoneal. In a few lines: (§1)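 CDF1 mice were inoculated ip with 10^6 murine leukemia cells on day 0. Drug was given ip starting 24 h later, on the day schedule listed in each line. Mice were checked daily for toxicity and survival, and day of death was recorded over a 60-day study. The result is reported as mean survival time of treated mice divided by that of controls, ×100.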

Assay [2] has as its system Mus musculus. The assay is described as follows: At 50 mg/kg dose CDF1 mice were injected ip on (1,5,9) days after tumor transplantation to evaluate mean survival time. The format is functional. The note with it: route intraperitoneal. In a few lines:
as §1

Assay [3] concerns Mus musculus. Put plainly: At 25 mg/kg dose CDF1 mice were injected ip on (1,5) days after tumor transplantation to evaluate mean survival time. The class given is functional. The conditions noted are these: route intraperitoneal. In outline:
as §1

In assay [4] the test system is Mus musculus. The assay is described as follows: At 12.5 mg/kg dose CDF1 mice were injected ip on (1,5,9) days after tumor transplantation to evaluate mean survival time. The format is functional. The conditions noted are these: route intraperitoneal. In a few lines: as §1
The species named for assay [5] is Homo sapiens. The assay is described as follows: Inhibition of cellular growth was evaluated in vitro against human colon carcinoma subline resistant to DOXO (LOVO/DOXO). The class given is functional, organism-based. In a few lines: (§2)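 LOVO and LOVO/DOXO cells were grown at 37 °C under 5% CO2 in Ham's F12 with 20% fetal calf serum. They were plated at 2.5 × 10³ cells/dish and exposed continuously to drug for 144 h. Growth inhibition was read by MTT assay, and the ID50 (drug concentration giving 50% inhibition of growth versus control) was derived.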

The species entered for assay [6] is Homo sapiens. Put plainly: Inhibition of cellular growth was evaluated in vitro against human colon carcinoma LOVO. The class given is functional, organism-based. In outline: as §2
The subject of assay [7] is Mus musculus. The assay is described as follows: At 50 mg/kg dose CDF1 mice were injected ip on (1,5) days after tumor transplantation to evaluate mean survival time. The conditions noted are these: route intraperitoneal. The format is functional. In a few lines: as §1
For assay [8], the system named is Mus musculus. Put plainly: At 5 mg/kg dose CDF1 mice were injected ip on (1,5) days after tumor transplantation to evaluate mean survival time. The conditions noted are these: route intraperitoneal. The format is functional. In a few lines: as §1
Assay [9] has as its system Mus musculus. The assay is described as follows: At 6.25 mg/kg dose CDF1 mice were injected ip on (1,5,9) days after tumor transplantation to evaluate mean survival time. The format is functional. The note with it: route intraperitoneal. In outline: as §1
The species named for assay [10] is Homo sapiens. The assay is described as follows: Inhibition of cellular growth was evaluated in vitro against human colon carcinoma LOVO. The format is functional. In outline: as §2
Assay [11] deals with Mus musculus. Put plainly: At 50 mg/kg dose CDF1 mice were injected ip on 1 day after tumor transplantation to evaluate mean survival time. The format is functional. The note with it: route intraperitoneal. In a few lines:
as §1

The subject of assay [12] is Mus musculus. The assay is described as follows: At 12.5 mg/kg dose CDF1 mice were injected ip on (1) days after tumor transplantation to evaluate mean survival time. The class given is functional. The note with it: route intraperitoneal. In a few lines: as §1
Assay [13] concerns Mus musculus. The assay is described as follows: At 25 mg/kg dose CDF1 mice were injected ip on (1) days after tumor transplantation to evaluate mean survival time. The format is functional. The note with it: route intraperitoneal. In a few lines: as §1

For the compound `CN(C)CCNc1ccc(NCCNCCO)c2c1C(=O)c1ccccc1C2=O`, the IC50 in the assay on L1210 is 0.0038 µg/mL (≈ 0.00958 µM). For the same compound, the T/C in the assay on Mus musculus [1] was 148%; in the assay on Mus musculus [2], 145%.

Take `CN(C)CCNc1ccc(N(C)CCN(C)C)c2c1C(=O)c1ccccc1C2=O`: in the assay on L1210, the IC50 amounted to 0.5 µg/mL (≈ 1.27 µM). In addition, the T/C is listed as 108% in the assay with Mus musculus [3] and 127% in the assay on Mus musculus [2].

`CN(C)CCNc1ccc(NCCN)c2c1C(=O)c1ccccc1C2=O`: the IC50 in the assay with L1210 is 0.03 µg/mL (≈ 0.0851 µM). In addition, the T/C worked out at 150% with Mus musculus [1], 129% in the assay with Mus musculus [4] and 180% with Mus musculus [2].

In the case of `O=C1c2c(O)ccc(O)c2C(=O)c2c(NCCNCCO)ccc(NCCNCCO)c21` [MITOXANTRONE], the IC50 amounted to 0.274 µg/mL (≈ 0.616 µM) in the assay listed under Homo sapiens [5] and 0.0055 µg/mL (≈ 0.0124 µM) in the assay listed under Homo sapiens [6].

For the compound `CN(C)CCNc1ccc(NCCCCN)c2c1C(=O)c1ccccc1C2=O`, the T/C in the assay with Mus musculus [7] was 64%; in the assay on Mus musculus [3], 111%; with Mus musculus [4] it was 113%. In addition, in the assay with L1210, the IC50 was 0.0045 µg/mL (≈ 0.0118 µM).

Take `NCCCCNc1ccc(NCCNCCO)c2c1C(=O)c1c(O)ccc(O)c1C2=O`: the IC50 in the assay on L1210 was determined as 0.0007 µg/mL (≈ 0.00163 µM). Besides, the T/C with Mus musculus [8] is given as 138%.

As for `O=C1c2ccccc2C(=O)c2c(NC3CC3)ccc(NC3CC3)c21`, the T/C was found to be 100% in the assay on Mus musculus [9], 107% in the assay with Mus musculus [1] and 112% in the assay on Mus musculus [4]. The IC50 in the assay with L1210 was more than 10 µg/mL.

Take `CN(C)CCNc1ccc(NCCNCCO)c2c1C(=O)c1c(O)ccc(O)c1C2=O`: the T/C amounted to 188% in the assay on Mus musculus [9], 244% in the assay with Mus musculus [1] and 187% with Mus musculus [4]. Further, the IC50 is 0.00017 µg/mL (≈ 0.000397 µM) in the assay on L1210, 0.001 µg/mL (≈ 0.00233 µM) in the assay filed under Homo sapiens [10] and 0.024 µg/mL (≈ 0.056 µM) in the assay filed under Homo sapiens [5].

In the case of `O=C1c2ccccc2C(=O)c2c(NCCNCCO)ccc(NCCNCCO)c21` [AMETANTRONE], the IC50 in the assay on L1210 amounted to 0.01 µg/mL (≈ 0.0242 µM); in the assay filed under Homo sapiens [5], 44.8 µg/mL (≈ 109 µM); in the assay listed under Homo sapiens [6], 0.283 µg/mL (≈ 0.685 µM). For the same compound, the T/C was 252% in the assay with Mus musculus [1], 177% with Mus musculus [4] and 146% with Mus musculus [2].

As for `CN(C)CCN(C)c1ccc(N(C)CCN(C)C)c2c1C(=O)c1ccccc1C2=O`, the IC50 in the assay with L1210 came out at 4.6 µg/mL (≈ 11.3 µM). In addition, the T/C is 95% in the assay on Mus musculus [11], 103% in the assay on Mus musculus [12] and 100% with Mus musculus [13].

With `COc1cccc2c1C(=O)c1c(O)c3c(c(O)c1C2=O)C[C@@](O)(C(=O)CO)C[C@@H]3O[C@H]1C[C@H](N)[C@H](O)[C@H](C)O1` [DOXORUBICIN], the IC50 in the assay listed under Homo sapiens [5] stood at 3.84 µg/mL (≈ 7.07 µM); in the assay filed under Homo sapiens [6] it was 0.0247 µg/mL (≈ 0.0454 µM).
